{"source": "ChEMBL document CHEMBL5715960", "about": "“Epigenetic Co-Deregulation of EZH2/TET1 is a Senescence-Countering, Actionable Vulnerability in Triple-Negative Breast Cancer” (Theranostics, 2019)", "key": {"[1]": {"tested_on": "MDA-MB-231", "assay": "Cytotoxicity against human MDA-MB-231 cells assessed as killing of cells at 2 uM in presence of adriamycin", "format": "functional, cell-based", "how_it_was_run": "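Viability after a range of adriamycin concentrations given alone or together with 2 µM GSK343, measured by Guava ViaCount; mean ± SD.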"}, "[2]": {"tested_on": "MDA-MB-231", "assay": "Effect on human MDA-MB-231 cells assessed as increase in TET1 transcription by qRT-PCR analysis", "format": "functional, cell-based", "how_it_was_run": "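qRT-PCR of TET1, TET2 and TET3 transcripts in breast cancer cells exposed to GSK343 (2 µM unless otherwise indicated), shown relative to DMSO-treated cells. Mean ± SD, triplicate unless stated.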"}, "[3]": {"tested_on": "BT-474", "assay": "Induction of cell cycle arrest in human BT-474 cells assessed as accumulation of cells at S phase measured at 2 uM by BrdU/PI staining based flow cytometric analysis (reference value: 28.6%)", "format": "functional"}, "[4]": {"tested_on": "MDA-MB-231", "assay": "Induction of cell cycle arrest in human MDA-MB-231 cells assessed as accumulation of cells at S phase measured at 2 uM by BrdU/PI staining based flow cytometric analysis (reference value: 44.6%)", "format": "functional"}, "[5]": {"tested_on": "MDA-MB-436", "assay": "In vivo activation of p53 expression in Crl:NU-Foxn1-nu/nu mouse xenografted with human MDA-MB-436 cells at 5 mg/kg, ip in presence of adriamycin treated for 21 days", "format": "functional, organism-based", "conditions": "time 21.0 day"}, "[6]": {"tested_on": "MDA-MB-436", "assay": "Effect on human MDA-MB-436 cells expressing shTET1 assessed as increase in p53 cascade by immunoblot analysis", "format": "functional, cell-based"}, "[7]": {"tested_on": "MDA-MB-231", "assay": "Upregulation of TET1 in human MDA-MB-231 cells at 2 uM for 2 days by immunoblot analysis", "format": "functional, cell-based", "conditions": "time 2.0 day"}}, "note": "The source made the active and inactive calls. The calls are words filed in the database; no cut-off is given here."}
{"smiles": "CCCc1cc(C)[nH]c(=O)c1CNC(=O)c1cc(-c2ccnc(N3CCN(C)CC3)c2)cc2c1cnn2C(C)C", "values": [{"measurement": "Activity", "setting": "[1]", "result": "Active"}, {"measurement": "Activity", "setting": "[2]", "result": "Active"}, {"measurement": "Activity", "setting": "[3]", "result": 26.8, "unit": "%"}, {"measurement": "Activity", "setting": "[4]", "result": 16.1, "unit": "%"}, {"measurement": "Activity", "setting": "[5]", "result": "Active"}, {"measurement": "Activity", "setting": "[6]", "result": "inactive"}, {"measurement": "Activity", "setting": "[7]", "result": "Active"}]}
